Assay results from different studies.
Lines come from different studies, so protocols differ.

C=CS(=O)(=O)Nc1ccc(Cn2cc(C[C@@]3(O)C[C@@H]4c5cc(OCc6cc(C)cc(C)c6)c(OCc6cc(C)cc(C)c6)cc5CCN4[C@@H](C)C3)nn2)cc1
IC50 (ASPC1; cell growth or viability, MTT): 823 nM

COc1ccc(S(=O)(=O)c2ccc(C)cc2)c(OC)c1OC
IC50 (tubulin polymerisation, inhibitor, absorbance; pH 6.6): > 40000 nM

Cc1cc(C)cc(COc2cc3c(cc2OCc2cc(C)cc(C)c2)[C@H]2C[C@](O)(Cc4cn(CCc5ccc(N)cc5)nn4)C[C@H](C)N2CC3)c1
IC50 (ASPC1; cell growth or viability, MTT): 568 nM

COc1cc(Nc2nccc(-c3cnn4nc(OC)ccc34)n2)cc(C(F)(F)F)c1
IC50 (HEC-1-A; cell growth or viability, ATP luminescence): 1000 nM

C[C@@H]1[C@H](O)[C@@H](C)/C=C/C=C/C=C/C=C/C=C/C=C/C=C/[C@H](O[C@@H]2O[C@H](C)[C@@H](O)[C@H](N)[C@@H]2O)C[C@@H]2O[C@](O)(C[C@@H](O)C[C@@H](O)[C@H](O)CC[C@@H](O)C[C@@H](O)CC(=O)O[C@H]1C)C[C@H](O)[C@H]2C(=O)O
IC50 (Cryptococcus neoformans; microbial growth; ATCC90113): 260 nM

CC(C)C[C@H](NC(=O)[C@H](Cc1ccccc1)NC(=O)c1cnccn1)B(O)O
IC50 (RERF-LC-MS; cell growth or viability, ATP luminescence): 20 nM

Cc1cc(C)cc(COc2cc3c(cc2OCc2cc(C)cc(C)c2)C2CC(O)(Cc4cn(CCCCCCNc5cccc6c5C(=O)N(C5CCC(=O)NC5=O)C6=O)nn4)CC(C)N2CC3)c1 (stereo not drawn)
IC50 (ASPC1; cell growth or viability, MTT): 1080 nM

COc1ccc(S(=O)(=O)c2ccc(OC)c(OC)c2OC)cc1
IC50 (tubulin polymerisation, inhibitor, absorbance; pH 6.6): > 40000 nM

Cc1cc(Nc2ncc(Cl)c(Nc3ccccc3S(=O)(=O)C(C)C)n2)c(OC(C)C)cc1C1CCNCC1
inhibition (KARPAS-299; cell growth or viability, MTT; 5 µg/mL, 72 h): 97.7%

Cc1cc(C)cc(COc2cc3c(cc2OCc2cc(C)cc(C)c2)[C@H]2C[C@](O)(Cc4cn(CCc5ccccc5)nn4)C[C@H](C)N2CC3)c1
IC50 (ASPC1; cell growth or viability, MTT): 794 nM

C[C@@H](Oc1cc(-c2cnn(C3CCNCC3)c2)cnc1N)c1c(Cl)ccc(F)c1Cl
inhibition (KARPAS-299; cell growth or viability, MTT; 0.2 µg/mL, 72 h): 75.5%

COc1ccc([S+]([O-])c2ccccc2)c(OC)c1OC (stereo not drawn)
IC50 (tubulin polymerisation, inhibitor, absorbance; pH 6.6): > 40000 nM
